An excerpt weighted towards active compounds, which were near 3.9% of everything screened.
TAAR1 ag: human TAAR1 agonists, primary screen, Fluo-8 calcium fluorescence, CHO RD-HGA16 cells | Trace amine-associated receptor 1 (Homo sapiens), Q96RJ0 | vehicle wells 0%, saturating PEA agonist 100% | activation, % at 3 µM | 360,000 compounds, 0.99% hits;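 active = activation above the mean activation of all test compounds in the run plus 3 SD, cut at about 38% in these data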
Target sequence (Q96RJ0 whole entry, looked up): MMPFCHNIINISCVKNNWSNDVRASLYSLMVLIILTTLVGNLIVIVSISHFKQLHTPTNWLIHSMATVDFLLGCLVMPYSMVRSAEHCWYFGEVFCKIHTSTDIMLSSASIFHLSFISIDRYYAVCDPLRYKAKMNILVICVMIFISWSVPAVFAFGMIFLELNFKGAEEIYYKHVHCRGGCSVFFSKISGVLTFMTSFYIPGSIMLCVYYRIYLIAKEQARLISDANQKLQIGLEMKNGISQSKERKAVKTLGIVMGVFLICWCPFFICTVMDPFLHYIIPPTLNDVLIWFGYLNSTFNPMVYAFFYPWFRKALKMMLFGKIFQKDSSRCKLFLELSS
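System: CHO RD-HGA16 cells carrying human TAAR1 plus Gα16; Incubation: 17-24 h seeding, 75 min 37 °C dye, 30 min RT; Measured by: Fluo-8 fluorescence, 5 s baseline then 140 s kinetic read; Control set: DMSO and PEA EC100; Replication: single well for each compound.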
TMEM16A act: TMEM16A chloride channel activators or potentiators, primary screen, cell-based, HTS. AID 623877, 2012. Anoctamin-1 (Mus musculus), Q8BHY3. B-score at 10 µM. 340,000 compounds, 0.3% hits. HEK293 TMEM16A/YFP-H148Q/I152L, iodide quench fluorescence; active compounds read low;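 active = fluorescence-ratio B-score plate-corrected deviation score at least 3 library SD below zero, with starting fluorescence score within 5 deviations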;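 note: channel opened by trigger with iodide after compound preincubation; score built on the fluorescence ratio of max minus min over baseline; more negative score means more quench and so TMEM16A activation or potentiation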
TAAR1 antag: human TAAR1 antagonists, primary screen, Fluo-8 calcium fluorescence, CHO RD-HGA16 cells; Trace amine-associated receptor 1 (Homo sapiens), Q96RJ0; antagonist; inhibition, % at 3 µM; 360,000 compounds, 1.5% hits; AID 624466, 2012;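 active = inhibition above a per-plate cutoff, the mean inhibition of test compounds on that plate plus 3 SD, cut at about 49% in these data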;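 note: 0% = DMSO plus EC80 beta-PEA response and 100% = DMSO alone without agonist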
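Test system – hTAAR1-expressing CHO RD-HGA16 cells, Gα16-coupled · Also added – β-PEA at EC80 concentration, post-compound challenge · Compound – 3 µM, single point · Incubation – dye loading 75 min at 37 °C, then 30 min room temperature · Measured by – Fluo-8 intracellular calcium dye fluorescence, real-time kinetic reads · Benchmarks – vehicle and agonist controls · Replicates – singlicate, one well per test compound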
TMEM16A inh: TMEM16A chloride channel inhibitors, primary screen, cell-based, HTS; HEK293 TMEM16A/YFP iodide influx fluorescence, ionomycin; AID 588511, 2011; Anoctamin-1 (Mus musculus), Q8BHY3; 310,000 compounds, 1.2% hits; normalized B-score (activity score, 25-100; higher = stronger inhibition) at 10 µM;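 active = ratio plate-corrected score three or more library SD toward inhibition, starting fluorescence score within five deviations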;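 note: score derived from kinetic fluorescence span divided by baseline fluorescence per well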
CRFBP-R2 block: antagonists of CRF-BP/CRF-R2 complex, primary screen, cell-based, HEK293, calcium dye fluorescence, uHTS | CRF-induced calcium fluorescence | inhibition, % at 11.8 µM | 350,000 compounds, 0.59% hits | AID 588475, 2011;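 active = inhibition of the ligand-induced calcium signal above about 50% at the single tested concentration, limit read from the data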
CRFBP-R2 agonist: agonists of CRF-BP/CRF-R2 complex, primary screen, cell-based, HEK293, calcium dye fluorescence, uHTS | AID 588473, 2011 | CRF-binding protein / CRF receptor 2 complex (human) | calcium dye fluorescence (FLIPR); percent of saturating CRF peptide response | activation, % at 13.2 µM | 350,000 compounds, 0.46% hits;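 active = activation of at least 50%, plus an integration ratio under a set limit after plate pattern correction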;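 note: plate controls were neutral control wells without compound for no effect and CRF at EC100 for full effect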
TAAR1 ag conf: human TAAR1 agonists, retest of hits, confirmation, Fluo-8 calcium fluorescence, CHO RD-HGA16 cells; scaled: DMSO 0%, maximal phenethylamine 100%; activation, % at 3 µM; shares compounds with TAAR1 ag; 2,400 compounds, 82% hits;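 active = activation above a cutoff set at the run's mean compound activation plus 3 SD, cut at about 39% in these data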
Ga16 nonsel ag: nonselective calcium mobilization agonists, CHO-Ga16 cells, counter-screen for hTAAR1 agonist project, cell-based, fluorescence, CHO-Ga16 parental line | shares compounds with TAAR1 ag | Fluo-8 calcium fluorescence; normalized to maximal ATP response, DMSO zero | activation, % at 3 µM | 2,400 compounds, 50% hits;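 active = activation above the run cutoff, the mean activation over all tested wells plus 3 SD, cut at about 12% in these data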;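 note: 0% = DMSO wells and 100% = maximal ATP response on the peak over basal ratio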
TAAR1 desens: TAAR1 desensitization by agonist hits, confirmation, counter-screen for TAAR1 agonist project, cell-based, fluorescence, tachyphylaxis; AID 651951, 2012; CHO RD-HGA16 hTAAR1, Fluo-8 calcium, beta-PEA response inhibition; 2,400 compounds, 46% hits; inhibition, % at 3 µM; shares compounds with TAAR1 ag;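 active = inhibition above the run cutoff, the mean inhibition of all test compounds plus 3 SD, cut at about 49% in these data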;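 note: beta-PEA stimulus applied at its EC80; loss of beta-PEA calcium signal after compound pretreatment read as receptor desensitization; 0% = DMSO with beta-PEA at EC80 and 100% = DMSO alone without agonist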
Ga16 nonsel ant: inhibition of ATP-evoked calcium response in CHO-Ga16 cells, counter-screen for TAAR1 agonist project, cell-based, fluorescence; 2,400 compounds, 39% hits; inhibition, % at 3 µM; CHO-Ga16 ATP-induced calcium, Fluo-8 fluorescence; shares compounds with TAAR1 ag; AID 651952, 2012;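 active = inhibition above the plate's mean compound inhibition plus 3 SD, computed per plate, cut at about 22% in these data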;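 note: 0% = EC80 ATP with DMSO and 100% = DMSO wells without ATP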
* hit, by the source's call; i = inactive; . = no result given; + = active, no number.

SMILES	TAAR1 ag	TMEM16A act	TAAR1 antag	TMEM16A inh	CRFBP-R2 block	CRFBP-R2 agonist	TAAR1 ag conf	Ga16 nonsel ag	TAAR1 desens	Ga16 nonsel ant
CCCCOc1ccc(Br)cc1/C(C)=N/NC1=NCCN1	58*	i	8	i	-22	-2	66*	10	27	7
CC(=O)N1CCN(c2ccc(NC(=O)c3cccc([N+](=O)[O-])c3)cc2)CC1	0	i	4	i	6	-1	.	.	.	.
O=C(CNC(=O)c1ccccc1Br)N/N=C/c1ccccc1O	47*	i	24	i	24	2	67*	3	40	7
CN(CC(=O)Nc1ccccc1Cl)C(=O)COC(=O)c1ccc([N+](=O)[O-])cc1Cl	0	i	4	i	6	-3	.	.	.	.
O=[N+]([O-])c1ccccc1NC(=S)N/N=C/c1ccc(O)c(O)c1	52*	i	13	i	-22	-6	84*	6	56*	10
Cc1nc(NC(=O)c2ccccc2)sc1-c1csc(NCCc2ccccc2)n1	64*	i	48	i	-15	-2	61*	21*	58*	34*
Cc1ccc(SC2=C[C@@]3(O)CC[C@@H](O)[C@@](Sc4ccc(C)cc4)(C2=O)[C@H]3O)cc1	-1	.	-12	.	.	.	.	.	.	.
CCN(Cc1ccccc1)C(=O)CN1C(=O)NC2(CC(C)CC(C)(C)C2)C1=O (stereo unspecified)	4	i	-13	i	-11	-1	.	.	.	.
CCOc1ccc(NS(=O)(=O)c2ccc(C(=O)NCC(c3cccs3)N3CCOCC3)cc2)cc1 (stereo unspecified)	126*	i	83*	i	-33	61*	106*	68*	78*	51*
CCCCCCn1c2c(c(=N)c3c1CCC3)CCC2	14	i	3	i	10	6	.	.	.	.
COc1cc(OC)cc(C(=O)Nc2nc(CC(=O)NCCc3ccccc3)cs2)c1	5	i	33	i	0	0	.	.	.	.
O=C(NCc1ccc(F)cc1)C(=O)NCC1CCCN1S(=O)(=O)c1ccccc1 (stereo unspecified)	-1	i	-6	i	-6	-3	.	.	.	.
O=C(Nc1ccccc1)[C@@H]1CC=C[C@@H]2CCN(Cc3ccc(Cl)c(Cl)c3)C(=O)[C@@H]21	57*	i	17	i	-15	0	51*	12*	17	2
O=C(NNc1ccccc1)C(=O)NNS(=O)(=O)c1ccc([N+](=O)[O-])cc1	5	i	-1	i	5	2	.	.	.	.
COC(=O)C1=C(C)N(Cc2cccc(C(F)(F)F)c2)C(=NCc2ccc3c(c2)OCO3)NC1c1ccc(F)cc1 (stereo unspecified)	48*	.	50*	.	.	.	35	15*	44	36*
COc1cc(C=NNC(=O)Cn2nc(C)cc2C)ccc1OC(=O)C1CC1	+	i	-2	.	3	0	2	2	5	1
CCOc1ccc(N(CC(=O)Nc2ccc(C)c(Cl)c2)S(C)(=O)=O)cc1	2	i	0	i	-8	0	.	.	.	.
Clc1ncnc2c1oc1ccccc12	7	i	-6	i	16	0	.	.	.	.
O=C(N/C=N/OCc1ccc(Cl)cc1Cl)NOCc1ncc(C(F)(F)F)cc1Cl	-1	i	19	i	-42	10	.	.	.	.
OC(CNCCc1ccc(C(F)(F)F)cc1)COc1cccc2ccccc12 (stereo unspecified)	60*	i	22	i	-51	1	60*	29*	64*	44*
S=C(Nc1cc(Cl)cc(Cl)c1)NC1CCN(Cc2ccccc2)CC1	64*	i	20	i	-18	3	58*	32*	53*	46*
OC(CNC1CCCc2ccccc21)COc1ccc2ccccc2c1 (stereo unspecified)	69*	i	15	i	-28	-2	100*	28*	70*	31*
CN(C)S(=O)(=O)c1cccc(-n2sc3ccccc3c2=O)c1	64*	i	38	i	6	8	50*	34*	17	22*
COc1ccc([C@H]2CN(CCc3ccccc3)C(=O)[C@@H]2CC(=O)Nc2ccccc2)cc1	50*	.	21	.	7	-1	35	6	10	13
O=C1CC(N(CCc2ccccc2)C(=S)Nc2ccccc2)C(=O)N1c1ccccc1 (stereo unspecified)	6	i	0	i	-16	5	.	.	.	.
SMILES	TAAR1 ag	TMEM16A act	TAAR1 antag	TMEM16A inh	CRFBP-R2 block	CRFBP-R2 agonist	TAAR1 ag conf	Ga16 nonsel ag	TAAR1 desens	Ga16 nonsel ant
COc1ccc(CCC(C)NCCc2ccc(Cl)cc2Cl)cc1 (stereo unspecified)	48*	i	36	i	-15	1	48*	22*	43	24*
CCC(c1ccc(O)cc1)C(CC)c1ccc(O)cc1 (stereo unspecified)	0	i	47	i	9	0	.	.	.	.
c1ccc(CSc2ccc(-c3cccs3)nn2)cc1	2	i	-1	i	-28	5	.	.	.	.
Cc1cc(/C=N/Nc2ccc([N+](=O)[O-])cn2)c(C)n1-c1ccccc1	-4	i	40	i	-6	-1	.	.	.	.
O=C1/C(=C/c2ccc(S(=O)(=O)O)cc2S(=O)(=O)O)CCc2ccccc21	1	.	-4	.	.	.	.	.	.	.
Cc1cc(-c2nnnn2-c2cc(Cl)cc(Cl)c2)no1	6	i	13	i	0	2	.	.	.	.
CC(NC(=O)CN(c1ccc(Cl)cc1)S(C)(=O)=O)c1ccccc1 (stereo unspecified)	1	i	21	i	24	1	.	.	.	.

Bioassay records as filed in PubChem.
